Usually EC50 stands for the midpoint of the concentration-response curve.

This passage reports Activity and EC50 results from ChEMBL document CHEMBL3856186, “Partial Activation and Inhibition of TRPV1 Channels by Evodiamine and Rutaecarpine, Two Major Components of the Fruits of Evodia rutaecarpa” (J Nat Prod, 2016).

SMILES strings stand for the structures. The source made the active and inactive calls. The calls are words filed in the database; no cut-off is given here.

Common to all, as to assay type: cell-based
Test [1] addresses Transient receptor potential cation channel subfamily V member 1 (Rattus norvegicus) (UniProt O35433). The test can be described thus: Agonist activity at rat TRPV1 channel expressed in HEK293 cells assessed as induction of inward current at 50 uM and -60 mV holding potential by whole-cell patch-clamp method. Summed up:
(§1)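 Rat TRPV1 cDNA and an EGFP reporter were cotransfected into HEK293 cells, with recording 1 day later. Whole-cell voltage clamp was run at room temperature (~25 °C) in standard bath (2 mM CaCl2, pH 7.4) with a KCl/MgATP/EGTA pipette solution. Steps from −100 to +100 mV (100 ms) gave I–V curves. Agonist was applied until desensitization, and peak current was scored. EC50 came from a sigmoidal fit.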
For orientation: Patch clamp records ionic current or voltage across a cell membrane.

Test [2] shares this target. The test can be described thus: Agonist activity at rat TRPV1 channel expressed in HEK293 cells assessed as outward rectifying current at 50 uM and -60 mV holding potential by whole-cell patch-clamp method. In short, it runs like this:
as §1

Test [3] shares this target. Kind of test: Agonist activity at rat TRPV1 channel expressed in HEK293 cells assessed as reversal potential at 50 uM and -60 mV holding potential by whole-cell patch-clamp method. Summed up: as §1
Test [4] has as its target Transient receptor potential cation channel subfamily V member 1 (Rattus norvegicus, UniProt O35433). Kind of test: Agonist activity at rat TRPV1 channel expressed in HEK293 cells assessed as induction of channel current at -60 mV holding potential by whole-cell patch-clamp method. In short, it runs like this:
as §1

Test [5] concerns the target Transient receptor potential cation channel subfamily V member 1 (Rattus norvegicus) (UniProt O35433). Kind of test: Partial antagonist activity at rat TRPV1 expressed in HEK293 cells assessed as inhibition of proton-induced channel current at 1 or 50 uM and -60 mV holding potential pretreated for 60 secs prior to proton-challenge by whole-cell patch clamp method (reference value: 185.1 +/- 38.6 pA/pF). In short, it runs like this:
(§2)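 Proton-activated currents were recorded in rat TRPV1-expressing HEK293 cells held at −60 mV in whole-cell mode, with bath buffered to pH 6 with 10 mM MES, at ~25 °C. Peak current amplitude was the read-out.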

Test [6] has the same target. The test can be described thus: Partial antagonist activity at rat TRPV1 expressed in HEK293 cells assessed as inhibition of proton-induced channel current at 2 uM at -60 mV holding potential co-treated with proton by whole-cell patch clamp method. Summed up:
as §2

The target is the same in test [7]. The test can be described thus: Agonist activity at rat TRPV1 channel expressed in HEK293 cells assessed as induction of maximum channel current at 50 uM at -60 mV holding potential by whole-cell patch-clamp method. In short, it runs like this:
as §1

Sequence of Transient receptor potential cation channel subfamily V member 1 (Rattus norvegicus) (O35433 whole entry): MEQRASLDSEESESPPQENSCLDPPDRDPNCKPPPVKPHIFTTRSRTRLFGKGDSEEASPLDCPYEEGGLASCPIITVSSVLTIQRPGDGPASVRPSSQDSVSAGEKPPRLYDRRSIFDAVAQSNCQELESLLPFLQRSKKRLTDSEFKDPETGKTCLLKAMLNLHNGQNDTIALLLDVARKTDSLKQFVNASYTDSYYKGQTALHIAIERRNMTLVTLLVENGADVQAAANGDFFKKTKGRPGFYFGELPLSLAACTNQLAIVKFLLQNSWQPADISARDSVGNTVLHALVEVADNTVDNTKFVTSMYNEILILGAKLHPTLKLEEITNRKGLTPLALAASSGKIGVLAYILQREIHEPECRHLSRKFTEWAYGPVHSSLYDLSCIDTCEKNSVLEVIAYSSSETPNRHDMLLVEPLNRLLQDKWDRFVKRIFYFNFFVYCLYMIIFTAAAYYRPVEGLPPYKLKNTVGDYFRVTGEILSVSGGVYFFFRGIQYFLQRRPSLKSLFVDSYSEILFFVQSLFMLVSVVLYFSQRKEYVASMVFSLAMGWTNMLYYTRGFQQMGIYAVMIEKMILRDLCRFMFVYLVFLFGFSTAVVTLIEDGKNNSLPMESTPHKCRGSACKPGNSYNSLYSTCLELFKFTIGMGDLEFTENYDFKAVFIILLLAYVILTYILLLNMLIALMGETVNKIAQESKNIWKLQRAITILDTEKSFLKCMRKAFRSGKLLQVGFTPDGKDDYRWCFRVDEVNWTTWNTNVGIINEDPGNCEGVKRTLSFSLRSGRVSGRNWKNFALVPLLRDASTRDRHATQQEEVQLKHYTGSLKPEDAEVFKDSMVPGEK
Sequence of Transient receptor potential cation channel subfamily V member 1 (O35433 whole entry): as above

In the case of `O=c1c2ccccc2nc2n1CCc1c-2[nH]c2ccccc12` [RUTAECARPINE], the result in test [1] and in test [2] was Active. The Activity in test [3] was 0 mV; in test [5], -157 pA/pF; in test [6], -200 pA/pF; in test [7], -55 pA/pF. Besides, the EC50 in test [4] worked out at 2060 nM.
